Laboratory results from ChEMBL document CHEMBL4028886 (J Med Chem, 2017).
Active and inactive are the calls of the source. The calls are words filed in the database; no cut-off is given here.

Key:
[1] = system: Rattus norvegicus; experiment: Neurotoxicity in Sprague-Dawley rat assessed as pinna reflex score at 10 mg/kg, ip administered 30 mins prior to test (reference value: 1.2 +/- 1.033); type: toxicity, organism-based; settings: in vivo, 0.5 h
[2] = system: Rattus norvegicus; experiment: Neurotoxicity in Sprague-Dawley rat assessed as visual placing score at 10 mg/kg, ip administered 30 mins prior to test (reference value: 1.9 +/- 0.3162); type: toxicity, organism-based; settings: in vivo, 0.5 h
[3] = system: Rattus norvegicus; experiment: Neurotoxicity in Sprague-Dawley rat assessed as effect on time spent at the margin at 10 mg/kg, ip administered 30 mins prior to test by open field test relative to control; type: toxicity, organism-based; settings: in vivo, 0.5 h
Procedure, shortened: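 Male Sprague–Dawley rats, 10 per group, given 10 mg/kg ip daily for 10 days and 30 min before each test. DMSO vehicle group as control. Open field arena 100 × 100 cm with 40 cm walls. Animals video-tracked for 10 min.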

[4] = system: Rattus norvegicus; experiment: Neurotoxicity in Sprague-Dawley rat assessed as grip strength score at 10 mg/kg, ip administered 30 mins prior to test (reference value: 2.4 +/- 1.265); type: toxicity, organism-based; settings: in vivo, 0.5 h
[5] = system: Rattus norvegicus; experiment: Neurotoxicity in Sprague-Dawley rat assessed as pelvic elevation score at 10 mg/kg, ip administered 30 mins prior to test (reference value: 3.8 +/- 0.6325); type: toxicity, organism-based; settings: in vivo, 0.5 h
[6] = system: Rattus norvegicus; experiment: Neurotoxicity in Sprague-Dawley rat assessed as tail pinch score at 10 mg/kg, ip administered 30 mins prior to test (reference value: 0.8 +/- 0.788); type: toxicity, organism-based; settings: in vivo, 0.5 h
[7] = biological target: Sodium-dependent dopamine transporter (Homo sapiens, UniProt Q01959); experiment: Displacement of [3H]WIN 35,428 from human DAT expressed in HEK293 cells at 1 and 3 uM after 30 mins in presence of increasing concentration of cocaine by liquid scintillation counting; type: cell-based
Chain of Sodium-dependent dopamine transporter (Q01959 whole entry): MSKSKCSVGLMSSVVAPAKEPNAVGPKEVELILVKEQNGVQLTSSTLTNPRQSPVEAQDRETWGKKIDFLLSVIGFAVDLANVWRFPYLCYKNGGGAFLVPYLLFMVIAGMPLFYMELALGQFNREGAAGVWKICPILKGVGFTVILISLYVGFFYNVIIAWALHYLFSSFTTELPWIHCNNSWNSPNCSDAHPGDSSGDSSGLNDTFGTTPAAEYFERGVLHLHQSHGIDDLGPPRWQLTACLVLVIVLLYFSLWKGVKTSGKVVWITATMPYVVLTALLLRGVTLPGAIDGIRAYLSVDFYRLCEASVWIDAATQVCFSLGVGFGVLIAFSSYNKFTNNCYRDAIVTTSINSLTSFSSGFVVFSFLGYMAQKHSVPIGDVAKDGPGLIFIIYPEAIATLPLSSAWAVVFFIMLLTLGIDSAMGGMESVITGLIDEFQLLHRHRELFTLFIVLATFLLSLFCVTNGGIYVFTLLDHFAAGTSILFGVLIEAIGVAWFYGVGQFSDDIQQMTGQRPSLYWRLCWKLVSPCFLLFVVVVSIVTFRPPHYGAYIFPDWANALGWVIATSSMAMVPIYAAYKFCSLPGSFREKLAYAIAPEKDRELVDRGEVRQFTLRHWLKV
Procedure, shortened: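 Intact HEK-DAT cells on PDL-coated plates, in binding buffer (HEPES, NaCl, KCl, CaCl2, MgCl2, 10 μM ZnCl2, glucose, pH 7,3). Incubated with ~10 nM [3H]WIN 35,428, fixed concentrations of test compound and cocaine 0.001–1 μM, 30 min at 25 °C. Nonspecific binding defined with 30 μM mazindol. Cells lysed in 1% SDS and counted by scintillation. Reciprocal of bound (fmol) plotted against cocaine concentration as Dixon plot. Three experiments in triplicate, mean ± SD.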

[8] = system: Rattus norvegicus; experiment: Neurotoxicity in Sprague-Dawley rat assessed as touch escape score at 10 mg/kg, ip administered 30 mins prior to test (reference value: 1.2 +/- 1.033); type: toxicity, organism-based; settings: in vivo, 0.5 h
[9] = system: Rattus norvegicus; experiment: Neurotoxicity in Sprague-Dawley rat assessed as effect on time spent on revolving rod at 10 mg/kg, ip administered 30 mins prior to test by rotarod test relative to control; type: toxicity, organism-based; settings: in vivo, 0.5 h
Procedure, shortened: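 Male Sprague–Dawley rats, 10 per group, dosed 10 mg/kg ip daily for 10 days and 30 min before testing. DMSO vehicle controls. Rotarod, time spent on the revolving rod recorded.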

[O-][S+](Cc1cccs1)C(c1ccccc1)c1ccccc1 (centres undefined)
Activity [1]: 1.4 | Activity [2]: 1.7 | Activity [3]: Non-Toxic | Activity [4]: 3 | Activity [5]: 3.6 | Activity [6]: 0.9 | inhibition [7]: Active | Activity [8]: 1.2 | Activity [9]: Non-Toxic
